Results on five compounds are retold here after ChEMBL document CHEMBL2176984, “Target Selectivity of FimH Antagonists” (J Med Chem, 2012).

Structures are written as SMILES. Active and inactive are the calls of the source. The rule behind the calls is not given here.

Data set [1] deals with T1, Pulmonary surfactant-associated protein D (Homo sapiens) (UniProt P35247).
T1 sequence (whole entry): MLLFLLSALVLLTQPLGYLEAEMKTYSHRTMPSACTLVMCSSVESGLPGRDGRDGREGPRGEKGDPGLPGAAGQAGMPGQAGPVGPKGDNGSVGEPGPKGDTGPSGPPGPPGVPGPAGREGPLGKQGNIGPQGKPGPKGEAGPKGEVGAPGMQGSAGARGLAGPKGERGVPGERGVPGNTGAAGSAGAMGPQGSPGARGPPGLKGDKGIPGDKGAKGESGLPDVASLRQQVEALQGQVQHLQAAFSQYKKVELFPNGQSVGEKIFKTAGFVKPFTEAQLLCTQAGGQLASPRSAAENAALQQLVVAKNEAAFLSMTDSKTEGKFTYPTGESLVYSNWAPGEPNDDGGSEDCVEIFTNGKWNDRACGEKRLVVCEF
Description: Displacement of biotinylated-TM PAA from human SP-D at 1 mM after 3 hrs by colorimetry. A digest of the protocol: (§1)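 Proteins were coated overnight at 4 °C in 20 mM HEPES pH 7.4, 150 mM NaCl and 10 mM CaCl2, then blocked with 3% BSA for 2 h at 4 °C. FimH was a CRD-thrombin-6His construct expressed in E. coli HM125; DC-SIGN and DC-SIGNR were CRD-Fc chimeras made in stably transfected CHO-K1. Compound at 1 mM final was co-added with streptavidin-HRP-coupled TM-PAA, incubated 3 h at 25 °C and 350 rpm, then read by ABTS OD 415 nm. No-antagonist signal was set to 100% and no-polymer background to 0%.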

Data set [2] has as its target T2, C-type lectin domain family 4 member C (Homo sapiens, UniProt Q8WTT0).
T2 sequence (Q8WTT0 whole entry): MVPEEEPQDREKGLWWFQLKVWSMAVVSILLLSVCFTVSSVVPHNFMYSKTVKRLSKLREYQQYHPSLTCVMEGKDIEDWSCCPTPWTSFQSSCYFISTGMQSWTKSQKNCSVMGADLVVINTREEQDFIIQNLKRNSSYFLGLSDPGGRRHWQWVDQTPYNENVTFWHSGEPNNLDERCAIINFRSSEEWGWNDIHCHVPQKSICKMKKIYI
Description: Displacement of biotinylated-TM PAA from human DLEC after 3 hrs by colorimetry.

The target in data set [3] is T3, C-type lectin domain family 6 member A (Homo sapiens) (UniProt Q6EIG7).
T3 sequence (whole entry): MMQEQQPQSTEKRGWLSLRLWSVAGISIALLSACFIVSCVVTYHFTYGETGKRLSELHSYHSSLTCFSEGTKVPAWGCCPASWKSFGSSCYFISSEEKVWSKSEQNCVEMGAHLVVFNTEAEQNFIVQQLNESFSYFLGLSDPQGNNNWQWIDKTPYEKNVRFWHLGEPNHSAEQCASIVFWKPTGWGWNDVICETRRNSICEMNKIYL
Description: Displacement of biotinylated-TM PAA from human Dectin-2 at 1 mM after 3 hrs by colorimetry. The method, boiled down: as §1

Data set [4] is described as follows: Cmax in mouse. Type of data set: ADME, organism-based. As to conditions: in vivo.
Data set [5] addresses T4, C-type lectin domain family 4 member C (Homo sapiens) (UniProt Q8WTT0).
T4 sequence (whole entry): T2 sequence (Q8WTT0 whole entry)
Description: Displacement of biotinylated-TM PAA from human DLEC at 1 mM after 3 hrs by colorimetry. A digest of the protocol:
as §1

Data set [6] has as its target T5, Macrophage mannose receptor 1 (Homo sapiens, UniProt P22897).
T5 sequence (P22897 whole entry): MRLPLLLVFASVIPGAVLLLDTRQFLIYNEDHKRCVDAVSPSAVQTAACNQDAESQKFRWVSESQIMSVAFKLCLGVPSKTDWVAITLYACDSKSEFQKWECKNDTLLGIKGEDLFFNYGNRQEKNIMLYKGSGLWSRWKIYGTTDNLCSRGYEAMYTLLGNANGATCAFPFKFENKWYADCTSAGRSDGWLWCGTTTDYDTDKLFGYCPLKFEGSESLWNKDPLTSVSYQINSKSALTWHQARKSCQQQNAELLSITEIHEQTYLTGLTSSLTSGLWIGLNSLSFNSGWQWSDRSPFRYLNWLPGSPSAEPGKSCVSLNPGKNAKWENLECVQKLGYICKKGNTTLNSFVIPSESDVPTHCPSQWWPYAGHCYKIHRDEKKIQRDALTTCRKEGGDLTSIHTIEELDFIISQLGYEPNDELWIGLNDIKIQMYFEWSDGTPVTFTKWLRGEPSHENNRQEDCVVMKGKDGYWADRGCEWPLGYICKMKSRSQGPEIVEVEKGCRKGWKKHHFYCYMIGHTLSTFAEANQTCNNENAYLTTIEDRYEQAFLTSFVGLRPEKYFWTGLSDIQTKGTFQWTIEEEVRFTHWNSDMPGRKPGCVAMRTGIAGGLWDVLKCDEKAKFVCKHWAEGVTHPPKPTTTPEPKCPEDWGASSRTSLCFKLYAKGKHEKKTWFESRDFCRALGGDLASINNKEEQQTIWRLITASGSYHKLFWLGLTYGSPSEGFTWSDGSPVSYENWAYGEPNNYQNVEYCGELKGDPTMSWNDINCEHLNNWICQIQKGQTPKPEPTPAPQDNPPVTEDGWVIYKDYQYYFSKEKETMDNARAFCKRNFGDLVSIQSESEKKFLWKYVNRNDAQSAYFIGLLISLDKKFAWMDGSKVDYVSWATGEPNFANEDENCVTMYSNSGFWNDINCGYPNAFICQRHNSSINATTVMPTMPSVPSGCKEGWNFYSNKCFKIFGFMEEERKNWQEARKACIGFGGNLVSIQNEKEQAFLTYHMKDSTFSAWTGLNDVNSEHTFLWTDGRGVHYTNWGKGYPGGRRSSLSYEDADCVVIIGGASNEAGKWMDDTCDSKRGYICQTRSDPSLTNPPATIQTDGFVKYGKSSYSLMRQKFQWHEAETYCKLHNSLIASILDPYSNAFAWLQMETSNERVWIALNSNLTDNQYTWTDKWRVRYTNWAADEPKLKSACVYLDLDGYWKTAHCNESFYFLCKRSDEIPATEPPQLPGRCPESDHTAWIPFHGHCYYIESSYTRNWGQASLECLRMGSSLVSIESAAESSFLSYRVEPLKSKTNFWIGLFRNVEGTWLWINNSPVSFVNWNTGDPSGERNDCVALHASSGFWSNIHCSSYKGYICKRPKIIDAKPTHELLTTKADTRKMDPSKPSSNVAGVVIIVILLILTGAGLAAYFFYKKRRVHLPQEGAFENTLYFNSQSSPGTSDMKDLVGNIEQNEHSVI
Description: Displacement of biotinylated-TM PAA from human MMR after 3 hrs by colorimetry.

Data set [7] concerns the target C-type lectin domain family 4 member K (Homo sapiens, UniProt Q9UJ71). Description: Displacement of biotinylated-TM PAA from human langerin after 3 hrs by colorimetry.

Sequence of C-type lectin domain family 4 member K (Q9UJ71 whole entry, the tested form may be a part): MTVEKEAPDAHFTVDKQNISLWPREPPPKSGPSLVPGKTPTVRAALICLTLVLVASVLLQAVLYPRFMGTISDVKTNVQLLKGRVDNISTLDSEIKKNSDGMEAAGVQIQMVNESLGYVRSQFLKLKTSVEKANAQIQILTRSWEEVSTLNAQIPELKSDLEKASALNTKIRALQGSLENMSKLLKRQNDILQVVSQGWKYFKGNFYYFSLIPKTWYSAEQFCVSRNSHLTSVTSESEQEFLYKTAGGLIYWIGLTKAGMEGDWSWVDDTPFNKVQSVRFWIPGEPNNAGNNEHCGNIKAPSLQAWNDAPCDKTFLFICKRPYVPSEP

Regarding `O=C(O)c1ccc(-c2ccc(O[C@H]3O[C@H](CO)[C@@H](O)[C@H](O)[C@@H]3O)cc2)cc1`, the inhibition result in data set [1] and in data set [3] was “inactive” each time. In data set [2], this compound had an IC50 of 1 mM. In data set [4], this compound registered a peak concentration (Cmax) of 80 µM. Moreover, the inhibition in data set [5] stood at 50%.
As for `O=C(O)c1ccc(-c2ccc(O[C@H]3O[C@H](CO)[C@@H](O)[C@H](O)[C@@H]3O)c(Cl)c2)cc1`, the inhibition entry in data set [1], in data set [3] and in data set [5] was “inactive” each time. Moreover, the IC50 in data set [6] and in data set [7] was 1 mM each time. In data set [4], this compound showed a Cmax of 97 µM.
Turning to `O=C(O)c1ccc2c(ccn2-c2ccc(O[C@H]3O[C@H](CO)[C@@H](O)[C@H](O)[C@@H]3O)c(Cl)c2)c1`, the inhibition result in data set [1], in data set [3] and in data set [5] was “inactive” throughout. Besides, the IC50 in data set [6] worked out at 1 mM.
On to `CCCCCCCO[C@H]1O[C@H](CO)[C@@H](O)[C@H](O)[C@@H]1O`, for which the inhibition result in data set [1], in data set [3] and in data set [5] was “inactive” in each case. For the same compound, the highest level in data set [4] (Cmax) was 144 µM.
Consider `CN1CCN(c2c(Nc3ccc(O[C@H]4O[C@H](CO)[C@@H](O)[C@H](O)[C@@H]4O)c(Cl)c3)c(=O)c2=O)CC1`, for which the inhibition result in data set [1], in data set [3] and in data set [5] was “inactive” each time.
